# Assay outcomes deposited in PubChem BioAssay by The Scripps Research Institute Molecular Screening Center.
# NPY2 pot ag: NPY-Y2 potentiators or agonists, primary screen, cell-based; cells expressing NPY-Y2, potentiator/agonist read-out; AID 1359, 2008; 220,000 compounds, 0.45% hits; Neuropeptide Y receptor type 2 (Homo sapiens), P49146; activation, % at 3.6 µM; in the data active means activation above about 27%;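 further: cells stimulated with NPY near EC25 plus isoproterenol at EC100; 0% = vehicle plus submaximal agonist and 100% = vehicle plus saturating agonist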
# NPY-Y1 antag: NPY-Y1 receptor antagonists, primary screen, cell-based; inhibition, % at 3.6 µM; 200,000 compounds, 1% hits; HEK293-CNG Y1 cells, membrane potential fluorescence; NPY at EC95, then isoproterenol; Neuropeptide Y receptor type 1 (Homo sapiens), P25929;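 active means inhibition above the campaign mean inhibition of all tested compounds plus 3 SD, cut at about 20% in these data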;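 further: 0% = DMSO wells given NPY plus isoproterenol and 100% = isoproterenol alone without NPY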
# Target sequence (P25929 whole entry, looked up): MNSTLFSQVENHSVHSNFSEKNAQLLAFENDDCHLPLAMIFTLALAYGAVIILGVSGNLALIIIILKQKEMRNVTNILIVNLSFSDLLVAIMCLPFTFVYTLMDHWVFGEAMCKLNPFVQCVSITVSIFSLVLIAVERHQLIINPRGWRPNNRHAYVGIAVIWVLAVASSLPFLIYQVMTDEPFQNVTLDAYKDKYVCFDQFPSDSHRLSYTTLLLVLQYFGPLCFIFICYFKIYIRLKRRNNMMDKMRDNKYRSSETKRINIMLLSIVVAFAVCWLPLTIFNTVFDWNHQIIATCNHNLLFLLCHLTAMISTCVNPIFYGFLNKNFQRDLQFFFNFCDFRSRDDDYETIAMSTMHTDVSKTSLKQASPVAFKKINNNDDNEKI
#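 Material: HEK293 Y1/CNG channel cell line; also added: NPY (25 nM), isoproterenol (1 µM), Ro 20-1724 (25 µM); doses: one concentration, 3.6 µM, in 0.4% DMSO; schedule: compound incubation 1 h at room temperature, readout 45 min post-stimulation; technique: membrane potential fluorescence; measure: fluorescence ratio normalized to % inhibition between controls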
# S1P4 antagonist: S1P4 receptor antagonists, primary screen, cell-based. S1P4-expressing cells, antagonist mode, reporter read-out. Sphingosine 1-phosphate receptor 4 (Homo sapiens), O95977. inhibition, % at 4.98 µM. 220,000 compounds, 0.26% hits; in the data active means inhibition above about 29%;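 further: 0% = wells stimulated with agonist and 100% = vehicle wells without agonist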
# S1P4 ag: S1P4 receptor agonists, primary screen, cell-based. S1P4-expressing cell line, agonist reporter assay. activation, % at 4.98 µM. 220,000 compounds, 0.35% hits. AID 1509, 2009; in the data active means activation above about 11%;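 further: 0% = DMSO vehicle and 100% = reference agonist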
# NPY1 pot ag: NPY-Y1 receptor potentiators or agonists, primary screen, cell-based; activation, % at 3.6 µM; Neuropeptide Y receptor type 1 (Homo sapiens), P25929; NPY-Y1 expressing cells, potentiator/agonist activation; 220,000 compounds, 0.37% hits; in the data active means activation above about 33%, passing the limit was not always enough;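 further: cells stimulated with NPY at EC10 then isoproterenol at EC100; 0% = low agonist plus stimulus and 100% = saturating agonist plus stimulus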
# NPY-Y2 antag: NPY-Y2 receptor antagonists, primary screen, cell-based; Neuropeptide Y receptor type 2 (Homo sapiens), P49146; AID 793, 2007; 140,000 compounds, 0.99% hits; NPY-Y2 expressing cells, antagonist mode; inhibition, % at 2.7 µM; in the data active means inhibition above about 17%;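 further: 0% = vehicle with agonist challenge and 100% = reference antagonist with challenge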
# NPY-Y1 confirm: NPY-Y1 potentiators or agonists, confirmation, cell-based | shares compounds with NPY1 pot ag | cell-based NPY-Y1 potentiator/agonist assay | activation, % at 3.6 µM | 280 compounds, 20% hits | AID 1546, 2009; in the data active means activation above about 45%;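 further: cells challenged with NPY at its EC10 plus isoproterenol stimulus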
# NPY-Y2 counter: NPY-Y2 potentiators or agonists, counter-screen for NPY-Y1 potentiator project, cell-based, fluorescence; shares compounds with NPY1 pot ag; HEK293-CNG cells, membrane-potential fluorescence (FLIPR), 1536-well; activation, % at 3.6 µM; 280 compounds, 20% hits; AID 1649, 2009; in the data active means activation above about 33%
# NPY-Y1 agonist: NPY-Y1 direct agonists without NPY, confirmation, counter-screen for NPY-Y1 potentiator project, cell-based, fluorescence; 280 compounds, 50% hits; HEK293 Y1-CNGC, membrane potential fluorescence, agonist mode; AID 1697, 2009; shares compounds with NPY1 pot ag; activation, % at 3.6 µM;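 active means percent activation above the mean of DMSO-only control wells plus 3 SD of those wells, cut at about 18% in these data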;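 further: cells challenged with isoproterenol plus Ro 20-1724 with no NPY in test wells; Y1 agonism lowers isoproterenol-driven cAMP and reduces probe fluorescence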
# NPY-Y2 agonist: NPY-Y2 direct agonists without NPY, counter-screen for NPY-Y1 potentiator project, cell-based, fluorescence | shares compounds with NPY1 pot ag | HEK293 Y2-CNGC, membrane potential fluorescence, agonist mode | activation, % at 3.6 µM | 280 compounds, 67% hits;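 active means activation above the solvent-only control wells' mean plus 3 SD, cut at about 11% in these data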;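 further: 0% = DMSO with isoproterenol and 100% = 40 nM NPY maximal response; agonism lowers cAMP so well fluorescence drops in active wells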
# CNGC inh 2: CNGC cAMP sensor activity inhibitors, counter-screen for NPY-Y1 potentiator/agonist project, cell-based, HEK293-CNG parental, membrane potential fluorescence, Y1 set | isoproterenol cAMP | AID 1704, 2009 | 280 compounds, 42% hits | inhibition, % at 3.6 µM | shares compounds with NPY1 pot ag;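 active means inhibition above the mean of stimulated solvent-only control wells plus 3 SD, cut at about 22% in these data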;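 further: 0% = isoproterenol-stimulated DMSO wells and 100% = unstimulated DMSO wells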
# An asterisk follows results filed as active; . = no result given. Sampled rows, rich in hits. Any-hit rate of the full collection: about 2.4%.
SMILES,NPY2 pot ag,NPY-Y1 antag,S1P4 antagonist,S1P4 ag,NPY1 pot ag,NPY-Y2 antag,NPY-Y1 confirm,NPY-Y2 counter,NPY-Y1 agonist,NPY-Y2 agonist,CNGC inh 2
CCNC(=O)c1cc(Br)ccc1Cl,-10,-2,3,2,51*,0,6,3,0,8,9
CC(Nc1nc(-c2ccccc2)nc2ccccc12)c1ccccc1 (configuration not stated),-3,3,-13,-2,-14,.,.,.,.,.,.
O=C(CCSc1ccccc1)OCn1nnc2ccccc2c1=O,-7,9,-6,-1,-16,.,.,.,.,.,.
Cc1ccc(NC(=S)N(Cc2ccc(Br)cc2)Cc2ccc(C(=O)O)cc2)cc1C,8,2,-4,2,1,.,.,.,.,.,.
CC(=O)c1ccc(OCC(O)CN2CCN(Cc3ccccc3)CC2)cc1 (configuration not stated),9,2,-13,-4,-16,4,.,.,.,.,.
O=C(COC(=O)c1ccc(Cl)nc1)NCCC1=CCCCC1,9,11,13,1,-4,.,.,.,.,.,.
COCCCNc1nc2c(c(=O)[nH]c(=O)n2C)n1CC(O)COc1ccccc1 (configuration not stated),29,5,1,-2,96*,0,3,2,-1,12*,8
CCOC(=O)C1=C(CC)Nc2ccccc2N/C1=N\S(=O)(=O)c1cc(Br)ccc1Br,16,-2,-3,0,33*,.,7,6,4,1,7
CNCC(O)COc1cccc(OC)c1 (configuration not stated),24,-8,-2,2,56*,.,15,14,10,18*,-3
Cc1ccc(N(C(=O)Cc2cccs2)C(C(=O)NC2CCCCC2)c2ccccn2)cc1C (configuration not stated),11,13,14,-1,-35,10,.,.,.,.,.
CC(=O)NC12CC3CC(C1)CC(C(=O)OCC(=O)Nc1ncc(Cl)c(C)c1Cl)(C3)C2,8,-1,-29,0,45*,1,3,-1,-5,3,-5
Cn1cccc1C(=O)OCC(=O)NC(=O)NC1CCCCC1,-1,5,-7,2,4,.,.,.,.,.,.
N#Cc1ccc(NC(=O)Nc2ccc(Cl)cc2)cc1,27,-9,-12,0,49*,-2,34,33,23*,28*,32*
CCOC(=O)C1=C(C)C2C3C(=O)N(c4cc(C)ccc4C)C(=O)C3C1(C)C1C(=O)N(c3cc(C)ccc3C)C(=O)C21 (configuration not stated),8,0,-8,0,44*,-3,17,9,16,8,10
CC(=O)Oc1cc2c3c(c1)/C(=C1/SC(=S)NC1=O)C(=O)N3C(C)(C)C=C2C,23,.,-12,-1,51*,.,42,40*,37*,43*,40*
CCN(C(=O)COC(=O)C1CCN(S(=O)(=O)c2cccs2)CC1)c1ccccc1,-17,-1,-9,1,-2,.,.,.,.,.,.
CCOc1ccc2nc(NC(=O)CSc3nc(-c4ccccc4)c(C#N)c(=O)[nH]3)sc2c1,0,-1,-4,0,-11,.,.,.,.,.,.
COc1ccc(OC)c(N=C(N)N=C(N)N)c1,6,-2,-20,1,-9,.,.,.,.,.,.
CCOC(=O)C1CCCN(C(=S)Nc2cc(C)cc(C)c2)C1 (configuration not stated),-8,2,0,0,-30,-3,.,.,.,.,.
Oc1ccccc1-c1nc2c3ccccc3c3ccccc3c2[nH]1,30,.,-4,0,50*,.,36,28,37*,34*,39*
CCn1ncc(Br)c1C(=O)Nc1ccc(F)cc1F,4,2,1,0,2,2,.,.,.,.,.
COc1ccc(OCC(=O)N2CCN(c3cccc(Cl)c3)CC2)cc1,8,4,-2,-1,-9,7,.,.,.,.,.
CN(Cc1ccccc1)C(=O)C1CCCN(Cc2cccc(Cl)c2)C1 (configuration not stated),-8,2,-14,0,2,.,.,.,.,.,.
Cc1ccc(C23CC4CC(CC(CN)(C4)C2)C3)cc1,25,5,6,-2,35*,.,40,24,21*,31*,31*
Cc1[nH]c2ccccc2c1N=Nc1ccc(F)cc1,19,-7,-7,1,39*,.,40,28,33*,30*,26*
O=C(c1cc(-c2cccc(O)c2)on1)N1CCN(C(c2ccccc2)c2ccccc2)CC1,-6,8,2,1,32*,1,32,5,18*,16*,7
O=C(OCC(=O)N1CCCc2ccccc21)c1cnc(Cl)c(Cl)c1,19,-1,7,1,49*,6,31,16,22*,7,25*
COc1cc(/C=C/C(=O)N2CCCc3ccccc32)cc(OC)c1OC,7,1,-7,0,4,2,.,.,.,.,.
CCN1CCN(c2nc3ccccc3nc2C(C#N)C(=O)OCc2ccccc2)CC1 (configuration not stated),20,-3,-10,1,40*,7,62*,47*,41*,54*,53*
O=C(c1ccccc1)N1CCN(c2n[nH]c(=O)[nH]c2=O)CC1,9,6,-1,3,45*,.,0,0,-4,-3,-3
